Reference: ChEMBL document CHEMBL1949548, “A β-tryptase inhibitor with a tropanylamide scaffold to improve in vitro stability and to lower hERG channel binding affinity” (Bioorg Med Chem Lett, 2012)

Assays:
[1] = Inhibition of human tryptase-beta using S-2366 as substrate by chromogenic assay
[2] = Metabolic stability in human liver microsomes after 20 mins; assay type: ADME, Microsome
Summary of the method: (§1)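 Liver microsomal fractions prepared by centrifugation. Compound incubated with the fractions for 20 min before the reaction was stopped. Stability expressed as percent of compound metabolized.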

[3] = Metabolic stability in rat liver microsomes after 20 mins; assay type: ADME, Microsome; summary of the method: as §1
[4] = Chemical stability in presence of human semicarbazide-sensitive amine oxidase assessed as compound remaining; assay type: physicochemical
Summary of the method: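 Human semicarbazide-sensitive amine oxidase (hSSAO) stability read as percent of compound remaining after 24 h.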

Cytochrome P450 3A4 = Cytochrome P450 3A4 (Homo sapiens, UniProt P08684); assay: Inhibition of human CYP3A4 using midazolam as substrate by LC-MS/MS analysis; assay type: ADME
Summary of the method: (§2)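 Direct-acting CYP inhibition was run in human liver microsomes. Activity was read by LC–MS/MS of marker-substrate turnover: midazolam for CYP3A4 and dexotromethorphan for CYP2D6. IC50 values were derived.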

Cytochrome P450 2D6 = Cytochrome P450 2D6 (Homo sapiens, UniProt P10635); assay: Inhibition of human CYP2D6 using dexotromethorphan as substrate by LC-MS/MS analysis; assay type: ADME; summary of the method: as §2
[5] = biological target: Voltage-gated inwardly rectifying potassium channel KCNH2 (Homo sapiens, UniProt Q12809); assay: Inhibition of human ERG by whole-cell patch clamp electrophysiology assay
Summary of the method: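 hERG potassium channel expressed in Chinese hamster ovary cells; channel currents recorded by whole-cell patch clamp electrophysiology.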

hERG (KCNH2) [6] = biological target: T1, hERG (KCNH2) (Homo sapiens, UniProt Q12809); assay: Inhibition of human ERG at 1 uM by whole-cell patch clamp electrophysiology assay
Summary of the method: (§3)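 hERG potassium channel expressed in Chinese hamster ovary cells. Channel currents recorded by whole-cell patch clamp electrophysiology, with percent inhibition of current reported.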

hERG (KCNH2) [7] = biological target: T1, hERG (KCNH2); assay: Inhibition of human ERG at 10 uM by whole-cell patch clamp electrophysiology assay; summary of the method: as §3

Chain of Cytochrome P450 3A4 (P08684 whole entry): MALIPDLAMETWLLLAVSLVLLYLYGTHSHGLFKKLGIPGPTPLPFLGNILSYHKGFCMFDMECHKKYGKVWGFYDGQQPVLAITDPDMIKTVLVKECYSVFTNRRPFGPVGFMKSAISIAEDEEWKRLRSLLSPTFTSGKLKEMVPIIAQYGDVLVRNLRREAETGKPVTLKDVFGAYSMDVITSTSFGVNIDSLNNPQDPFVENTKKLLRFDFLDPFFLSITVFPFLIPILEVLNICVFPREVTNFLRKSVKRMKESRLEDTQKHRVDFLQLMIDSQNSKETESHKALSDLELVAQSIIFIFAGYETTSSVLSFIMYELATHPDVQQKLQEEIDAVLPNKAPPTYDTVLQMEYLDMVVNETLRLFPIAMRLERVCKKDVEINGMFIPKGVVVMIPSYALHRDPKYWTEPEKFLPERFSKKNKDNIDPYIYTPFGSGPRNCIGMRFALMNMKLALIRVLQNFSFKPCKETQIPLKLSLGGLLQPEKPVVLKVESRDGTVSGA
T1 sequence (Q12809 whole entry): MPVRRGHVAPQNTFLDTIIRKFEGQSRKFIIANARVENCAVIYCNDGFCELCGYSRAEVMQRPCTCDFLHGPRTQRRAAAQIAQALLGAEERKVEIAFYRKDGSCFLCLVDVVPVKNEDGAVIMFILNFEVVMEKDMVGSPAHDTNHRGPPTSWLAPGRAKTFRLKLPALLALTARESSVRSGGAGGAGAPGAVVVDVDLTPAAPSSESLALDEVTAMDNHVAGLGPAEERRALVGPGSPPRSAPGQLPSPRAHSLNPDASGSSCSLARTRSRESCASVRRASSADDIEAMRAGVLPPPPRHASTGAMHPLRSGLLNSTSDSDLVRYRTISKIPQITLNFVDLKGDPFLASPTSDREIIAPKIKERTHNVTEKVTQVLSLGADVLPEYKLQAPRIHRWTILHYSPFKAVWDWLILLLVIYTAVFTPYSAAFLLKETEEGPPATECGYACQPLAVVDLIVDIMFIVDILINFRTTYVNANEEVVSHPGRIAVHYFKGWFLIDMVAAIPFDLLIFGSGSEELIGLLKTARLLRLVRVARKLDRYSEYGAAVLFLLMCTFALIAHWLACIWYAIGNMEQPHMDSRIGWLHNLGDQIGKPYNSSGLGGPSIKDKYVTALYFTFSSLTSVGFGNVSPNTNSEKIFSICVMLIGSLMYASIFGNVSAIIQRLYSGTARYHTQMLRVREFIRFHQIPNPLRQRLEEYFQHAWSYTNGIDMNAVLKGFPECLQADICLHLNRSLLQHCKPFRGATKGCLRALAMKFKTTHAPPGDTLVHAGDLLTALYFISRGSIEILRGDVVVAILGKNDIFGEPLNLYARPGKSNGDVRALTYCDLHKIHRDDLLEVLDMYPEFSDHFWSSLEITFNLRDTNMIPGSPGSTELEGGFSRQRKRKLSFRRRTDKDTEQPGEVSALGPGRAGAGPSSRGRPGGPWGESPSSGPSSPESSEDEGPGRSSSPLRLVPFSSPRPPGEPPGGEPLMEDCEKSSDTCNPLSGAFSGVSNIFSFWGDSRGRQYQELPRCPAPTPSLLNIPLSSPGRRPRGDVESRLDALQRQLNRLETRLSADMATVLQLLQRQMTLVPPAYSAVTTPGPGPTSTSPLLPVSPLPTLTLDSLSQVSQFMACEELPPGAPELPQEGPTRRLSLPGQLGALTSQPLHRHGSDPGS
Chain of Cytochrome P450 2D6 (P10635 whole entry): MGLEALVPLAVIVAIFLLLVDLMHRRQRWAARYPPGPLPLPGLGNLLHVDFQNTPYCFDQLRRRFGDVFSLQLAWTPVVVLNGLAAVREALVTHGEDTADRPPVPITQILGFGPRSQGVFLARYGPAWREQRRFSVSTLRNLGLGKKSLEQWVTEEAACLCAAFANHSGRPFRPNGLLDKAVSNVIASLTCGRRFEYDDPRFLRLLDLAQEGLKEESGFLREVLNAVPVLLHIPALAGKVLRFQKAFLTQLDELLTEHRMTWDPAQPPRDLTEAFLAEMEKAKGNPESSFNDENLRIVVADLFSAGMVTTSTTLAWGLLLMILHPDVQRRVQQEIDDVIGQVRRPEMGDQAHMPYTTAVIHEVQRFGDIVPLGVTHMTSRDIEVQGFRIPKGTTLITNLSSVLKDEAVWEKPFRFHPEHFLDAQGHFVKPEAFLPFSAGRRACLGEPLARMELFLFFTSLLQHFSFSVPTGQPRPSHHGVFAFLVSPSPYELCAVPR
Chain of Voltage-gated inwardly rectifying potassium channel KCNH2 (Q12809 whole entry): as the sequence (Q12809 whole entry) above

Ki [1] [µM]	Structure (SMILES)	metabolized at 20 min [2] [%]	metabolized at 20 min [3] [%]	Stability [4] [%]	IC50 (Cytochrome P450 3A4) [µM]	IC50 (Cytochrome P450 2D6) [µM]	IC50 [5] [µM]	inhibition at 1 µM (hERG (KCNH2) [6]) [%]	inhibition at 10 µM (hERG (KCNH2) [7]) [%]
0.022	CCCOc1sc(C(=O)N2CCC(c3cccc(CN)c3)CC2)c(C)c1Br	26	6	70	4.7	2.5	1		
	CCCOc1sc(C(=O)N2[C@H]3CC[C@H]2CC(c2cc(CN)ccc2F)C3)c(C)c1Br (some centres undefined)	7	0	86	5.3	6.9		14	36
